According to ChEMBL document CHEMBL4382296, “Synthesis, Profiling, and in Vivo Evaluation of Cyclopeptides Containing N-Methyl Amino Acids as Antiplasmodial Agents” (ACS Med Chem Lett, 2019):
Values after ≈ are worked out from the molar mass of the structure shown. Active and inactive are the calls of the source. The calls are words filed in the database; no cut-off is given here. Where a SMILES comes first, the peptide text is derived from it. [ ]: non-standard residue; d: D form. The star is where a group is joined. Trt = c1ccc(C(c2ccccc2)(c2ccccc2)*)cc1; Sar = CNCC(=O)O; tBu = CC(C)(C)*

Legend:
[1] = tested on: Plasmodium falciparum; assay: Plasmodicidal activity against Plasmodium falciparum 3D7A infected in CFDA-SE-labelled erythrocytes assessed as parasite killing at 10 times EC50 treated for 24 to 48 hrs following media refreshment for every 24 hrs by FACS analysis; type: functional, organism-based
Method in brief: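 Viability was judged by the ability of drug-treated parasites to make new invasions of prestained human RBCs. New invasions were quantified by double-colorimetric FACS. Drug treatment used two time points to separate rapidly parasiticidal from moderate or slow acting agents.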

[2] = tested on: Plasmodium berghei; assay: Antiplasmodial activity against exoerythrocytic-stage of Plasmodium berghei ANKA infected in human HepG2 cells expressing CD81 pretreated with cells for 18 hrs followed by parasite infection and measured after 48 hrs by brightglo-luminescence assay; type: functional, organism-based
[3] = n-Octanol/water partition coefficient, log D of compound at pH 7.4 by UV-HPLC analysis
[4] = Solubility of the compound in pH 7.4 phosphate buffered saline after 2 hrs by UV-HPLC analysis; type: physicochemical
Method in brief: (§1)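 Solubility was measured in PBS pH 7.4 and at pH 1.0, in μM, n = 2.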

[5] = Permeability of the compound in pH 7.4 phosphate buffered saline at 20 uM after 20 hrs by PAMPA; type: ADME; conditions: for Papp at 20 h, 20 µM: PAMPA, pH 7.4, read-out: permeability; for permeability: pampa, pH 7.4, 20 h, 20 µM, BLD = below limit of detection
Method in brief: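 PAMPA giving experimental permeability Pe (×10–6 cm/s), n = 3. The limit of quantitation in the acceptor compartment was 0.02 or 0.03 μM.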

[6] = Solubility of the compound in pH 1 0.1M HCl after 2 hrs by UV-HPLC analysis; type: physicochemical; method in brief: as §1
[7] = tested on: Plasmodium falciparum; assay: Anti-plasmodial activity against chloroquine-sensitive Plasmodium falciparum 3D7 infected in erythrocytes after 72 hrs by SYBR green dye based fluorescence assay; type: functional, organism-based; conditions: 3D7, 72 h
Method in brief: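 P. falciparum 3D7 (drug-sensitive) grown in erythrocytes; growth read by SYBR Green fluorescence; EC50 reported as mean ± SD of n = 2.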

[8] = tested on: Plasmodium falciparum; assay: Antiplasmodial activity against chloroquine-resistant Plasmodium falciparum K1 infected in human erythrocytes assessed as reduction in [3H]hypoxanthine incorporation pretreated for 24 hrs followed by [3H]hypoxanthine addition and measured after 24 hrs by liquid scintillation counting method; type: functional, organism-based
Method in brief: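 Chloroquine-resistant P. falciparum K1 in erythrocytes incubated with compound for 24 h; growth read as 3H-hypoxanthine incorporation; EC50 reported as mean ± SD of n = 2.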

[9] = Selectivity index, ratio of IC50 for human HepG2 cells to EC50 for chloroquine-sensitive Plasmodium falciparum 3D7 infected in erythrocytes; type: toxicity, cell-based; conditions: read-out: Ratio IC50/EC50
Method in brief: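 Selectivity index is HepG2 cytotoxicity IC50 divided by EC50 against drug-sensitive P. falciparum 3D7. Parasite EC50 came from a SYBR Green growth assay, with values as the mean of n = 2.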

[10] = Plasma concentration in Swiss albino mouse at 50 mg/kg, po after 0.5 to 12 hrs by LC-MS/MS analysis; type: ADME, organism-based; conditions: in vivo
Method in brief: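 Male Swiss Albino mice received a solution formulation of the compound as one oral dose of 50 mg/kg. Blood was sampled at 0.25, 0.5, 1, 2, 4, 6, 8, 12 and 24 h, and plasma levels were measured (LLOQ 5.16 ng/mL). Values are means, n = 3.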

[11] = tested on: Plasmodium berghei; assay: Antiplasmodial activity against Plasmodium berghei NK65 infected in Swiss mouse assessed as reduction in parasitemia at 50 mg/kg, po administered once daily for 3 consecutive days post infection measured on day 5 post infection relative to control; type: functional; set-up: scale not given: the % may be the effect or the level left
Method in brief: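 Suppressive test in Swiss outbred mice inoculated with P. berghei NK65-infected red blood cells. A single oral dose of 50 mg·kg–1 was given on each of days 2, 3 and 4. Control groups received chloroquine or vehicle. Parasitemia reduction was read on day 5 and followed until day 9.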

[12] = tested on: Plasmodium berghei; assay: Antiplasmodial activity against Plasmodium berghei NK65 infected in Swiss mouse assessed as reduction in parasitemia at 50 mg/kg, po administered once daily for 3 consecutive days post infection measured on day 9 post infection; type: functional, organism-based
Method in brief: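 Four-day suppressive test: Swiss outbred mice inoculated with P. berghei NK65-infected red blood cells, then given a single oral 50 mg/kg dose on each of days 2, 3 and 4. Chloroquine-treated and vehicle-treated groups served as controls. Parasitemia was measured on day 5 and followed to day 9.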

[13] = Selectivity index, ratio of IC50 for mouse J774 cells to EC50 for chloroquine-resistant Plasmodium falciparum K1 infected in human erythrocytes; type: toxicity, cell-based; conditions: read-out: Ratio IC50/EC50

O=C1C(O)=C([C@H]2CC[C@H](c3ccc(Cl)cc3)CC2)C(=O)c2ccccc21 [ATOVAQUONE]
Activity [1]: inactive
EC50 [2]: 2.8 nM

CN1CC(=O)N[C@@H](CSC(c2ccccc2)(c2ccccc2)c2ccccc2)C(=O)N[C@@H](CSC(c2ccccc2)(c2ccccc2)c2ccccc2)C(=O)N(C)CC(=O)N[C@@H](COC(C)(C)C)C1=O (cyclo(C(Trt)C(Trt)[Sar]S(tBu)[Sar]))
logD [3]: 7.7
solubility at 2 h [4]: 0.12 µM (≈ 0.117 µg/mL)
Papp at 20 h, 20 µM [5]: 2 ×10⁻⁶ cm/s
solubility at 2 h [6]: 0.21 µM (≈ 0.205 µg/mL)

CN1CC(=O)N[C@@H](CSC(c2ccccc2)(c2ccccc2)c2ccccc2)C(=O)NCC(=O)N[C@@H](CSC(c2ccccc2)(c2ccccc2)c2ccccc2)C(=O)N(C)CC(=O)N[C@@H](CCC(=O)O)C1=O (cyclo(C(Trt)GC(Trt)[Sar]E[Sar]))
EC50 [7]: 210 nM
permeability [5]: Bld

C[C@@H]1CC[C@H]2[C@@H](C)C(=O)O[C@@H]3O[C@@]4(C)CC[C@@H]1[C@]32OO4 [ARTEMISININ]
EC50 [8]: 20 nM

C[C@@H](OC(C)(C)C)[C@@H]1NC(=O)CN(C)C(=O)[C@H](CSC(c2ccccc2)(c2ccccc2)c2ccccc2)NC(=O)CNC(=O)[C@H](CSC(c2ccccc2)(c2ccccc2)c2ccccc2)NC(=O)CN(C)C1=O (cyclo(C(Trt)GC(Trt)[Sar]T(tBu)[Sar]))
selectivity ratio [9]: > 1e+06
logD [3]: 6
EC50 [7]: 0.25 nM
solubility at 2 h [4]: 0.38 µM (≈ 0.398 µg/mL)
Cp [10]: > 9 ng/mL
Papp at 20 h, 20 µM [5]: 1 ×10⁻⁶ cm/s
Activity [11]: 71%
Activity [12]: Active
solubility at 2 h [6]: 3.46 µM (≈ 3.62 µg/mL)
EC50 [8]: 0.008 nM
EC90 [8]: 1 nM

CCN(CC)CCCC(C)Nc1ccnc2cc(Cl)ccc12 (stereo not given) [CHLOROQUINE]
EC50 [8]: 470 nM

CN1CC(=O)N[C@@H](CSC(c2ccccc2)(c2ccccc2)c2ccccc2)C(=O)N(C)CC(=O)N[C@@H](CSC(c2ccccc2)(c2ccccc2)c2ccccc2)C(=O)N(C)CC(=O)N[C@@H](CCC(=O)O)C1=O (cyclo(C(Trt)[Sar]C(Trt)[Sar]E[Sar]))
selectivity ratio [9]: > 20000
logD [3]: 3.9
selectivity ratio [13]: 500000
EC50 [7]: 12 nM
solubility at 2 h [4]: 437 µM (≈ 451 µg/mL)
Papp at 20 h, 20 µM [5]: 0.2 ×10⁻⁶ cm/s
Activity [11]: 66%
Activity [12]: Active
solubility at 2 h [6]: 28.3 µM (≈ 29.3 µg/mL)
EC50 [8]: 0.2 nM
EC90 [8]: 4 nM

C[C@@H](OC(C)(C)C)[C@@H]1NC(=O)CNC(=O)[C@H](CSC(c2ccccc2)(c2ccccc2)c2ccccc2)NC(=O)CNC(=O)[C@H](CSC(c2ccccc2)(c2ccccc2)c2ccccc2)NC(=O)CN(C)C1=O (cyclo(C(Trt)GC(Trt)GT(tBu)[Sar]))
selectivity ratio [9]: > 66000
logD [3]: 5.8
selectivity ratio [13]: > 12500
EC50 [7]: 3.8 nM
solubility at 2 h [4]: 0.94 µM (≈ 0.971 µg/mL)
Papp at 20 h, 20 µM [5]: 0.6 ×10⁻⁶ cm/s
solubility at 2 h [6]: 1.17 µM (≈ 1.21 µg/mL)
EC50 [8]: 8 nM
EC90 [8]: 39 nM

C[C@@H](OC(C)(C)C)[C@@H]1NC(=O)CN(C)C(=O)[C@H](CSC(c2ccccc2)(c2ccccc2)c2ccccc2)NC(=O)CN(C)C(=O)[C@H](CSC(c2ccccc2)(c2ccccc2)c2ccccc2)NC(=O)CN(C)C1=O (cyclo(C(Trt)[Sar]C(Trt)[Sar]T(tBu)[Sar]))
selectivity ratio [9]: > 250000
logD [3]: 3.7
Activity [1]: inactive
selectivity ratio [13]: > 2.5e+06
EC50 [7]: 1 nM
solubility at 2 h [4]: 0.55 µM (≈ 0.584 µg/mL)
Papp at 20 h, 20 µM [5]: 0.2 ×10⁻⁶ cm/s
EC50 [2]: 18 nM
solubility at 2 h [6]: 0.38 µM (≈ 0.403 µg/mL)
EC50 [8]: 0.04 nM
EC90 [8]: 1 nM

CN1CC(=O)N[C@@H](CSC(c2ccccc2)(c2ccccc2)c2ccccc2)C(=O)N[C@@H](Cc2ccccc2)C(=O)N[C@@H](COC(C)(C)C)C(=O)N(C)CC(=O)N[C@@H](CSC(c2ccccc2)(c2ccccc2)c2ccccc2)C1=O (cyclo(C(Trt)FS(tBu)[Sar]C(Trt)[Sar]))
selectivity ratio [9]: > 140000
logD [3]: 8
Activity [1]: inactive
selectivity ratio [13]: > 11000
EC50 [7]: 1.8 nM
solubility at 2 h [4]: 0.71 µM (≈ 0.798 µg/mL)
Papp at 20 h, 20 µM [5]: 0.2 ×10⁻⁶ cm/s
EC50 [2]: 335 nM
solubility at 2 h [6]: 5.32 µM (≈ 5.98 µg/mL)
EC50 [8]: 9 nM
EC90 [8]: 59 nM

CN1CC(=O)N[C@@H](CSC(c2ccccc2)(c2ccccc2)c2ccccc2)C(=O)N(C)CC(=O)N[C@@H](CSC(c2ccccc2)(c2ccccc2)c2ccccc2)C(=O)N(C)CC(=O)N[C@@H](COC(C)(C)C)C1=O (cyclo(C(Trt)[Sar]C(Trt)[Sar]S(tBu)[Sar]))
selectivity ratio [9]: > 180000
logD [3]: 6.3
selectivity ratio [13]: > 770000
EC50 [7]: 1.4 nM
solubility at 2 h [4]: 0.18 µM (≈ 0.189 µg/mL)
Papp at 20 h, 20 µM [5]: 0.3 ×10⁻⁶ cm/s
solubility at 2 h [6]: 0.74 µM (≈ 0.775 µg/mL)
EC50 [8]: 0.13 nM
EC90 [8]: 4 nM

CN1CC(=O)N[C@@H](CSC(c2ccccc2)(c2ccccc2)c2ccccc2)C(=O)NCC(=O)N[C@@H](CSC(c2ccccc2)(c2ccccc2)c2ccccc2)C(=O)NCC(=O)N[C@@H](CCC(=O)O)C1=O (cyclo(C(Trt)GC(Trt)GE[Sar]))
selectivity ratio [9]: > 46
logD [3]: 3.1
EC50 [7]: 5400 nM
permeability [5]: Bld

C[C@H]1[C@H](OC(=O)CCC(=O)O)O[C@@H]2O[C@@]3(C)CC[C@H]4[C@H](C)CC[C@@H]1[C@@]24OO3 [ARTESUNATE]
EC50 [7]: 5 nM
EC50 [8]: 3 nM

CCc1nc(N)nc(N)c1-c1ccc(Cl)cc1 [PYRIMETHAMINE]
Activity [1]: inactive
EC50 [7]: 35 nM
